{
  "source": "paper PMC10193968",
  "about": "(Proceedings of the National Academy of Sciences of the …, 2023)",
  "key": {"[1]": {"test_system": "SlituOR5", "assay": "Single-sensillum recordings on Drosophila at1 OSNs expressing SlituOR5", "type": "cell-based, S. litura", "conditions": "10 μg loaded in the stimulus cartridge; panel of 26 pheromone compounds"}, "[2]": {"test_system": "AncOR75", "type": "cell-based, ancestor of S. littoralis and S. litura", "conditions": "doses 10 ng to 100 µg in the stimulus cartridge", "in_short": "(§1)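 Dose–response by single-sensillum extracellular recording from at1 OSNs of flies expressing the receptor transgene instead of Or67d (UAS-Or crossed to Or67d-GAL4). Flies reared at 25 °C, 12 h:12 h light:dark. Stimuli lasted 500 ms, delivered from filter-paper cartridges loaded with 10 ng to 100 µg pheromone diluted in hexane.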"}, "[3]": {"test_system": "AncOR5_75", "type": "cell-based, ancestor of S. littoralis and S. litura", "conditions": "doses 10 ng to 100 µg in the stimulus cartridge", "in_short": "as §1"}, "[4]": {"test_system": "S. littoralis males", "conditions": "traps baited with their own sex pheromones; cited from earlier work"}, "[5]": {"test_system": "S. litura males", "conditions": "traps baited with their own sex pheromones; cited from earlier work"}, "[6]": {"test_system": "SlitOR5", "assay": "Single-sensillum recordings on Drosophila at1 OSNs expressing SlitOR5", "type": "cell-based, S. littoralis", "conditions": "10 μg loaded in the stimulus cartridge; panel of 26 pheromone compounds", "in_short": "(§2)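 Receptor expressed in Drosophila at1 OSNs in place of Or67d (UAS-Or × Or67d-GAL4, double homozygous). Flies kept on cornmeal–yeast–agar at 25 °C, 12 h:12 h light:dark. Single-sensillum extracellular recording with 500 ms stimulation from Pasteur-pipette cartridges holding 10 µg compound (hexane dilution) on filter paper. Panel of 26 pheromone compounds. Active if different from solvent alone (one-way ANOVA, Dunnett's post hoc).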"}, "[7]": {"test_system": "SlitOR75", "assay": "Single-sensillum recordings on Drosophila at1 OSNs expressing SlitOR75", "type": "cell-based, S. littoralis", "conditions": "10 μg loaded in the stimulus cartridge; panel of 26 pheromone compounds", "in_short": "as §2"}, "[8]": {"test_system": "SlituOR75", "assay": "Single-sensillum recordings on Drosophila at1 OSNs expressing SlituOR75", "type": "cell-based, S. litura", "conditions": "10 μg loaded in the stimulus cartridge; panel of 26 pheromone compounds", "in_short": "as §2"}, "[9]": {"test_system": "AncOR5", "assay": "Single-sensillum recordings on Drosophila at1 OSNs expressing resurrected AncOR5", "type": "cell-based, ancestor of S. littoralis and S. litura", "conditions": "10 μg loaded in the stimulus cartridge; panel of 26 pheromone compounds"}, "[10]": {"test_system": "AncOR5", "assay": "Two-electrode voltage-clamp on Xenopus oocytes coexpressing AncOR5 and SlitOrco", "type": "cell-based, ancestor of S. littoralis and S. litura"}, "[11]": {"test_system": "AncOR5_75_mut8x", "type": "cell-based", "conditions": "read-out: EC50, AncOR5_75_mut8x; Xenopus oocytes, concentrations 10^–8 to 10^–4 M"}, "[12]": {"test_system": "SlituOR5", "assay": "Two-electrode voltage-clamp on Xenopus oocytes expressing SlituOR5", "type": "cell-based, S. litura", "conditions": "10^–4 M; panel of 13 pheromone compounds; confirms the Drosophila OSN profile"}, "[13]": {"test_system": "SfruOR5", "assay": "Two-electrode voltage-clamp on Xenopus oocytes expressing SfruOR5", "type": "cell-based, S. frugiperda", "conditions": "10^–4 M; panel of 13 pheromone compounds; confirms the Drosophila OSN profile"}, "[14]": {"test_system": "SexiOR5", "assay": "Two-electrode voltage-clamp on Xenopus oocytes expressing SexiOR5", "type": "cell-based, S. exigua", "conditions": "10^–4 M; panel of 13 pheromone compounds; confirms the Drosophila OSN profile"}, "[15]": {"test_system": "S. exigua males", "conditions": "cited from earlier work"}, "[16]": {"test_system": "S. littoralis and S. litura males", "conditions": "detection of the compound; cited from earlier work"}, "[17]": {"test_system": "S. frugiperda males", "conditions": "presence at 1% in synthetic pheromone blends; cited from earlier work"}, "[18]": {"test_system": "AncOR5_75 V79L_A143T_A204V", "type": "cell-based", "conditions": "10^−5 M solution; panel of six S. littoralis pheromone compounds", "in_short": "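Mutation introduced into the pCS2+ ancestral-receptor plasmid and confirmed by Sanger sequencing. Capped cRNA made with SP6 from NotI-linearized template, coexpressed with SlitOrco in Xenopus oocytes. Two-electrode voltage-clamp inward currents to six compounds at 10^-5 M, diluted from 0.1 M DMSO stocks into Ringer's (HEPES, pH 7.6). Ringer's with 0.01% DMSO as negative control. Tuning compared by principal component analysis.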"}},
  "data": [
    {"smiles": "CC/C=C\\C=C/CCCCCCCCOC(C)=O", "note": "[(Z,Z)-9,11-14:OAc, (Z,Z)-9,11-tetradecadienyl acetate]", "values": [
      {"measurement": "Action potential frequency of at1 OSNs expressing SlituOR5", "setting": "[1]", "result": "significant yet minor response"},
      {"measurement": "Activation threshold / sensitivity, dose–response of AncOR75", "setting": "[2]", "result": "best ligand"},
      {"measurement": "Activation threshold / sensitivity, dose–response of AncOR5_75", "setting": "[3]", "result": "best ligand"}
    ]},
    {"smiles": "CCCC/C=C\\CCCCCCCCO", "note": "[(Z)-9-14:OH, (Z)-9-tetradecen-1-ol]", "values": [
      {"measurement": "Effect on trap catches of S. littoralis males", "setting": "[4]", "result": "reduces catches in traps"},
      {"measurement": "Effect on trap catches of S. litura males", "setting": "[5]", "result": "reduces catches in traps"}
    ]},
    {"smiles": "CC/C=C/C=C\\CCCCCCCCOC(C)=O", "note": "[(Z,E)-9,11-14:OAc, (Z,E)-9,11-tetradecadienyl acetate]", "values": [
      {"measurement": "Action potential frequency of at1 OSNs expressing SlitOR5", "setting": "[6]", "result": "strong responses"},
      {"measurement": "Action potential frequency of at1 OSNs expressing SlituOR5", "setting": "[1]", "result": "strong responses"},
      {"measurement": "Action potential frequency of at1 OSNs expressing SlitOR75", "setting": "[7]", "result": "low responses"},
      {"measurement": "Action potential frequency of at1 OSNs expressing SlituOR75", "setting": "[8]", "result": "low responses"},
      {"measurement": "Action potential frequency of at1 OSNs expressing AncOR5", "setting": "[9]", "result": "responded specifically"},
      {"measurement": "Activation threshold / sensitivity, dose–response of AncOR75", "setting": "[2]", "result": "same activation threshold as AncOR5"},
      {"measurement": "Activation threshold / sensitivity, dose–response of AncOR5_75", "setting": "[3]", "result": "same activation threshold as AncOR5"},
      {"measurement": "Inward current, AncOR5", "setting": "[10]; 10^−5 M solution, panel of six S. littoralis pheromone compounds", "result": "specifically responded"},
      {"measurement": "EC50", "setting": "[10]; read-out: EC50, AncOR5, Xenopus oocytes, concentrations 10^–8 to 10^–4 M", "result": 1100, "unit": "nM"},
      {"measurement": "EC50", "setting": "[11]", "result": 400, "unit": "nM"},
      {"measurement": "Response spectrum (inward current), SlituOR5", "setting": "[12]", "result": "narrowly tuned"},
      {"measurement": "Response spectrum (inward current), SfruOR5", "setting": "[13]", "result": "can bind"},
      {"measurement": "Response spectrum (inward current), SexiOR5", "setting": "[14]", "result": "can bind"},
      {"measurement": "Effect on trap catches of S. exigua males", "setting": "[15]", "result": "decreases trap catches"},
      {"measurement": "Male attraction", "setting": "[16]", "result": "necessary and sufficient to trigger male attraction"}
    ]},
    {"smiles": "CC/C=C/CCCCCCCCCCOC(C)=O", "note": "[(E)-11-14:OAc, (E)-11-tetradecenyl acetate]", "values": [
      {"measurement": "Proportion of males approaching the source in wind tunnel", "setting": "[17]", "result": "strongly increased the proportion of males approaching the source"}
    ]},
    {"smiles": "CC/C=C\\CCCCCCCCCCOC(C)=O", "note": "[(Z)-11-14:OAc, (Z)-11-tetradecenyl acetate]", "values": [
      {"measurement": "Response spectrum (inward current), SfruOR5", "setting": "[13]", "result": "best SfruOR5 ligands"},
      {"measurement": "Proportion of males approaching the source in wind tunnel", "setting": "[17]", "result": "strongly increased the proportion of males approaching the source"}
    ]},
    {"smiles": "C/C=C/C/C=C\\CCCCCCCCOC(C)=O", "note": "[(Z,E)-9,12-14:OAc, (Z,E)-9,12-tetradecadienyl acetate]", "values": [
      {"measurement": "Inward current, triple-mutant V79L_A143T_A204V", "setting": "[18]", "result": "narrow tuning"}
    ]}
  ]
}
